Each block holds one compound with its values, some of them ahead of it. Active and inactive are the calls of the source. The calls are words filed in the database; no cut-off is given here.
What was measured:
[1] = Cytotoxicity against human MG63 cells assessed as decrease in cell viability up to 500 nM by MTT assay; format: toxicity, cell-based; details: mg-63
How it was run: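 MG63 cells; cell viability measured with compounds at concentrations up to 500 nM.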

[2] = target: T1, Vitamin K-dependent gamma-carboxylase (Homo sapiens) (UniProt P38435); test: Activation of gamma-glutamyl carboxylase in human MG63 cells assessed as reduction in un-carboxylated osteocalcin level at 50 nM after 72 hrs by enzyme immuno assay; format: cell-based; details: MG-63
T1 sequence (whole entry): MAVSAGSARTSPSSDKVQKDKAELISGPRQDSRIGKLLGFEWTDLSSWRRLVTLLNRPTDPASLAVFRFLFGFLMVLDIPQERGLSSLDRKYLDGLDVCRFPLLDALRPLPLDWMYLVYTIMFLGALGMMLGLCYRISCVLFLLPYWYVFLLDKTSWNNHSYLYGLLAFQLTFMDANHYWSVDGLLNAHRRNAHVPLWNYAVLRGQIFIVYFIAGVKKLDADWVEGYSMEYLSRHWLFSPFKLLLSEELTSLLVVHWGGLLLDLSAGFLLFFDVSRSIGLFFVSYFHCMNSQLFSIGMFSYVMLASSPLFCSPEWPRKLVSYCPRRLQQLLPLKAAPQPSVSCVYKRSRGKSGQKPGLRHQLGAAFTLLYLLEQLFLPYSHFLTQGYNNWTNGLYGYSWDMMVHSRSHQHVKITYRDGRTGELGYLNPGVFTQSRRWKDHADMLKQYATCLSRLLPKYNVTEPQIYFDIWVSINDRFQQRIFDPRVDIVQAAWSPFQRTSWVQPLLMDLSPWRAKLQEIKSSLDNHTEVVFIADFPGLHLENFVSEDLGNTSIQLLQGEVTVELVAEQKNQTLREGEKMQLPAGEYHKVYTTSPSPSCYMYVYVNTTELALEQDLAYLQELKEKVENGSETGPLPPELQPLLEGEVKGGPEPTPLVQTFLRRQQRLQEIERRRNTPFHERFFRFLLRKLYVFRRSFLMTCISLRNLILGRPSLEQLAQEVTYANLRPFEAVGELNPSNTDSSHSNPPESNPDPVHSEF
How it was run: (§1)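 Human osteosarcoma MG63 cells; uncarboxylated (ucOC) and carboxylated (cOC) osteocalcin measured in culture media/supernatants; untreated controls received no vitamin K or analogue; run in triplicate.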

[3] = target: T1, Vitamin K-dependent gamma-carboxylase (Homo sapiens); test: Activation of gamma-glutamyl carboxylase in human MG63 cells assessed as increase in carboxylated osteocalcin level at 50 nM after 72 hrs by enzyme immuno assay; format: cell-based; details: MG-63; how it was run: as §1
[4] = species on record: Rattus norvegicus; test: Restoration of prothrombin activity in vitamin-K deficient diet fed Wistar-Kyoto rat assessed as plasma prothrombin level at 5 ug/g of food for 2 days by one-stage PT-based clotting assay (reference value: 60%); format: functional
[5] = species on record: Rattus norvegicus; test: Toxicity in vitamin-K deficient diet fed Wistar-Kyoto rat assessed as change in body weight at 5 ug/g of food for 2 to 5 days; format: organism-based; details: in vivo, po
[6] = species on record: Rattus norvegicus; test: Toxicity in vitamin-K deficient diet fed Wistar-Kyoto rat assessed as change in body weight at 0.5 ug/g of food for 5 days; format: organism-based; details: in vivo, po, 120 h
[7] = species on record: Rattus norvegicus; test: Restoration of prothrombin activity in vitamin-K deficient diet fed Wistar-Kyoto rat assessed as plasma prothrombin level at 5 ug/g of food for 5 days by one-stage PT-based clotting assay (reference value: 60%); format: functional

SMILES: COc1c(C)c(Br)c(OC)c2ccccc12
Activity [1]: Non-Toxic

SMILES: CC1=CC(=O)c2ccccc2C1=O [MENADIONE]
Activity [1]: Non-Toxic

SMILES: CC(C)=CCC/C(C)=C/CC/C(C)=C/CC/C(C)=C/CC1=C(C)C(=O)c2ccccc2C1=O
Activity [2]: Active | Activity [3]: Active

SMILES: CCOC(=O)Cc1c(C)c(OC)c2ccccc2c1OC
Activity [1]: Non-Toxic

SMILES: CC1=C(Br)C(=O)c2ccccc2C1=O
Activity [1]: Non-Toxic

SMILES: COc1c(C)c(CC(=O)O)c(OC)c2ccccc12
Activity [2]: Active | Activity [1]: Non-Toxic | Activity [3]: Active

Further lines, with some results ahead:

Activity [2]: Active
SMILES: CCCCCCCCCCCCCCCCCCNC(=O)CC1=C(C)C(=O)c2ccccc2C1=O
Activity [1]: Non-Toxic

Activity [2]: Active | Activity [3]: Active
SMILES: CCCCCCCCCCCCCCCCNC(=O)CC1=C(C)C(=O)c2ccccc2C1=O
Activity [1]: Non-Toxic

Activity [2]: Active
SMILES: CCCCCCCCCCCCCCCCCNC(=O)CC1=C(C)C(=O)c2ccccc2C1=O
Activity [1]: Non-Toxic

Activity [2]: Active | Activity [3]: Active
SMILES: CCCCCCCCCCCCCCNC(=O)CC1=C(C)C(=O)c2ccccc2C1=O
Activity [1]: Non-Toxic | Activity [4]: 107% | Activity [5]: Non-Toxic | Activity [6]: Non-Toxic | Activity [7]: 106%

Activity [2]: Active | Activity [3]: Active
SMILES: CCOC(=O)CC1=C(C)C(=O)c2ccccc2C1=O
Activity [1]: Non-Toxic

Activity [2]: Active | Activity [3]: Active
SMILES: CC1=C(CC(=O)O)C(=O)c2ccccc2C1=O
Activity [1]: Non-Toxic

— ChEMBL document CHEMBL3870351, “Synthesis of 2-methyl-1,4-naphthoquinones with higher gamma-glutamyl carboxylase activity than MK-4 both in vitro and in vivo” (Bioorg Med Chem Lett, 2017)
